Results published in ChEMBL document CHEMBL1667743, “Functional in vivo imaging of cysteine cathepsin activity in murine model of inflammation” (Bioorg Med Chem, 2011).

Assays:
[1] = substrate: CC(C)(C)OC(=O)NCC[C@H](NC(=O)[C@H](CC1CCCCC1)NC(=O)N1CCOCC1)C(=O)NCCNC(=O)OCC1c2ccccc2-c2ccccc21; assay: Activity at recombinant cathepsin K
Summary of the method: (§1)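 Active-site-titrated (E-64) recombinant human cathepsins B, L, S and in-house cathepsin K, 10 nM final in pH 6.5 acetate/HEPES buffer with 300 mM NaCl, 0.001% Pluronic and L-cysteine; DMSO-dissolved Cy7/BHQ-3 quenched substrate 0.8–40 µM final (DMSO ≤1%); fluorescence read at 25 °C (λex 710, λem 767 nm); steady-state data fitted by non-linear least squares to Michaelis–Menten with substrate inhibition.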

[2] = substrate: CC(C)(C)OC(=O)NCC[C@H](NC(=O)[C@H](CC1CCCCC1)NC(=O)N1CCOCC1)C(=O)NCCNC(=O)OCC1c2ccccc2-c2ccccc21; assay: Ratio of Kcat/Km for recombinant cathepsin K; summary of the method: as §1
[3] = substrate: CC(C)(C)OC(=O)NCC[C@H](NC(=O)[C@H](CC1CCCCC1)NC(=O)N1CCOCC1)C(=O)NCCNC(=O)OCC1c2ccccc2-c2ccccc21; assay: (§2) Activity at recombinant cathepsin L; summary of the method: as §1
[4] = substrate: CCN(CC)c1ccc2nc3ccc(/N=N/c4ccc(N(C)CCCC(=O)NCCNC(=O)[C@H](CCNC(=O)CCCCCN5/C(=C\C=C\C=C\C=C\C6N(CC)c7ccc(S(=O)(=O)O)cc7C6(C)C)C(C)(C)c6cc(S(=O)(=O)[O-])ccc65)NC(=O)[C@H](CC5CCCCC5)NC(=O)N5CCOCC5)cc4)cc3[n+](-c3ccccc3)c2c1; assay: as §2; summary of the method: as §1
[5] = substrate: CC(C)(C)OC(=O)NCC[C@H](NC(=O)[C@H](CC1CCCCC1)NC(=O)N1CCOCC1)C(=O)NCCNC(=O)OCC1c2ccccc2-c2ccccc21; assay: (§3) Ratio of Kcat/Km for recombinant cathepsin L; summary of the method: as §1
[6] = substrate: CCN(CC)c1ccc2nc3ccc(/N=N/c4ccc(N(C)CCCC(=O)NCCNC(=O)[C@H](CCNC(=O)CCCCCN5/C(=C\C=C\C=C\C=C\C6N(CC)c7ccc(S(=O)(=O)O)cc7C6(C)C)C(C)(C)c6cc(S(=O)(=O)[O-])ccc65)NC(=O)[C@H](CC5CCCCC5)NC(=O)N5CCOCC5)cc4)cc3[n+](-c3ccccc3)c2c1; assay: as §3; summary of the method: as §1
[7] = substrate: CC(C)(C)OC(=O)NCC[C@H](NC(=O)[C@H](CC1CCCCC1)NC(=O)N1CCOCC1)C(=O)NCCNC(=O)OCC1c2ccccc2-c2ccccc21; assay: (§4) Activity at recombinant cathepsin S; summary of the method: as §1
[8] = substrate: CCN(CC)c1ccc2nc3ccc(/N=N/c4ccc(N(C)CCCC(=O)NCCNC(=O)[C@H](CCNC(=O)CCCCCN5/C(=C\C=C\C=C\C=C\C6N(CC)c7ccc(S(=O)(=O)O)cc7C6(C)C)C(C)(C)c6cc(S(=O)(=O)[O-])ccc65)NC(=O)[C@H](CC5CCCCC5)NC(=O)N5CCOCC5)cc4)cc3[n+](-c3ccccc3)c2c1; assay: as §4; summary of the method: as §1
[9] = substrate: CC(C)(C)OC(=O)NCC[C@H](NC(=O)[C@H](CC1CCCCC1)NC(=O)N1CCOCC1)C(=O)NCCNC(=O)OCC1c2ccccc2-c2ccccc21; assay: (§5) Ratio of Kcat/Km for recombinant cathepsin S; summary of the method: as §1
[10] = substrate: CCN(CC)c1ccc2nc3ccc(/N=N/c4ccc(N(C)CCCC(=O)NCCNC(=O)[C@H](CCNC(=O)CCCCCN5/C(=C\C=C\C=C\C=C\C6N(CC)c7ccc(S(=O)(=O)O)cc7C6(C)C)C(C)(C)c6cc(S(=O)(=O)[O-])ccc65)NC(=O)[C@H](CC5CCCCC5)NC(=O)N5CCOCC5)cc4)cc3[n+](-c3ccccc3)c2c1; assay: as §5; summary of the method: as §1

B1: Cathepsin K (Homo sapiens), P43235 (protein)
chain: MWGLKVLLLPVVSFALYPEEILDTHWELWKKTHRKQYNNKVDEISRRLIWEKNLKYISIHNLEASLGVHTYELAMNHLGDMTSEEVVQKMTGLKVPLSHSRSNDTLYIPEWEGRAPDSVDYRKKGYVTPVKNQGQCGSCWAFSSVGALEGQLKKKTGKLLNLSPQNLVDCVSENDGCGGGYMTNAFQYVQKNRGIDSEDAYPYVGQEESCMYNPTGKAAKCRGYREIPEGNEKALKRAVARVGPVSVAIDASLTSFQFYSKGVYYDESCNSDNLNHAVLAVGYGIQKGNKHWIIKNSWGENWGNKGYILMARNKNNACGIANLASFPKM
For B1, the Km [1] was 89 µM and the kcat/Km [2] was 187 M⁻¹ s⁻¹.

B2: Procathepsin L (Homo sapiens), P07711 (protein)
chain: MNPTLILAAFCLGIASATLTFDHSLEAQWTKWKAMHNRLYGMNEEGWRRAVWEKNMKMIELHNQEYREGKHSFTMAMNAFGDMTSEEFRQVMNGFQNRKPRKGKVFQEPLFYEAPRSVDWREKGYVTPVKNQGQCGSCWAFSATGALEGQMFRKTGRLISLSEQNLVDCSGPQGNEGCNGGLMDYAFQYVQDNGGLDSEESYPYEATEESCKYNPKYSVANDTGFVDIPKQEKALMKAVATVGPISVAIDAGHESFLFYKEGIYFEPDCSSEDMDHGVLVVGYGFESTESDNNKYWLVKNSWGEEWGMGGYVKMAKDRRNHCGIASAASYPTV
B2 was tested, and the Km [3] was 840 µM, the Km [4] was 280 µM and the kcat/Km [5] was 7070 M⁻¹ s⁻¹. For the same protein, the kcat/Km [6] was 187 M⁻¹ s⁻¹.

B3: Cathepsin S (Homo sapiens), P25774 (protein)
chain: MKRLVCVLLVCSSAVAQLHKDPTLDHHWHLWKKTYGKQYKEKNEEAVRRLIWEKNLKFVMLHNLEHSMGMHSYDLGMNHLGDMTSEEVMSLMSSLRVPSQWQRNITYKSNPNRILPDSVDWREKGCVTEVKYQGSCGACWAFSAVGALEAQLKLKTGKLVSLSAQNLVDCSTEKYGNKGCNGGFMTTAFQYIIDNKGIDSDASYPYKAMDQKCQYDSKYRAATCSKYTELPYGREDVLKEAVANKGPVSVGVDARHPSFFLYRSGVYYEPSCTQNVNHGVLVVGYGDLNGKEYWLVKNSWGHNFGEEGYIRMARNKGNHCGIASFPSYPEI
Protein B3 has a Km [7] of 1.3 µM, a Km [8] of 25 µM and a kcat/Km [9] of 15100 M⁻¹ s⁻¹. For the same protein, the kcat/Km [10] was 14200 M⁻¹ s⁻¹.
